Screens as filed in PubChem.
L major viab = reduces viability of Leishmania major promastigotes. AID 1063. 200,000 compounds, 9% hits. inhibition, % at 10 µM. resazurin fluorescence viability; in the data active = inhibition above about 50%;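 note: promastigotes grown with compound for 44 hours at 28 °C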
b-catenin transl = beta-catenin nuclear translocation modulation; AID 1665; nuclear translocation activity, % at 5 µM; 190,000 compounds, 0.3% hits; HeLa beta-catenin nuclear translocation, immunofluorescence imaging;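 active = nuclear translocation activity above 50% at 5 µM, with a well cell count of 50 or more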;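 note: per-cell ratio of nuclear to cytoplasmic median beta-catenin stain intensity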
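test system = HeLa cells, endogenous beta-catenin | dosing = single 5 µM dose plus 0.02–20 µM confirmation series | times = compound treatment 24 h, 37°C, 5% CO2 | technique = beta-catenin immunofluorescence imaging with DAPI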
MT stabilize HCS = microtubule stabilization, imaging screen; AID 2205; 200,000 compounds, 0.83% hits; % tubulin-high responders, % at 10 µM; HeLa tubulin immunostaining HCS, 24 h; share of cells brighter than vehicle mean+2SD;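 active = plate Z-score above 3 for both tubulin-high and condensed-nucleus cell shares, with cell loss under 80%, at 10 µM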;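 note: anti alpha tubulin signal scored within the nucleus-defined area of each cell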
Dynein cargo inh = dynein cargo transport inhibition. 3617.4 mouse cells, GR-EGFP nuclear translocation imaging; test concentration mostly 20 µM; stimulated with dexamethasone, 1 µM; active compounds read low. z-score, hits read low. 220,000 compounds, 0.47% hits. AID 1381;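 active = plate z-score of nuclear minus cytoplasmic receptor signal below a set negative limit, without overly bright fluorescence or cell loss, cut at about -3.5 in these data, passing the limit was not always enough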;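 note: z-score of nuclear minus cytoplasmic ring GR-EGFP intensity difference per well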
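Buffer or medium: tetracycline-free induction medium containing charcoal-stripped FBS / Reagent: dexamethasone agonist, 1.0 µM final, for 30 min / Technique: automated 10x imaging of fixed Hoechst-stained cells / Times: induction 48 h, compound 1 h, agonist 30 min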
HSV augment = HSV replication enhancement | 220,000 compounds, 0.005% hits | HSV replication augmentation in cells, fold increase | maximum fold increase; in the data active = maximum fold increase above about 1.5; tested in PC3 cells
Of the large screens only hits and unclear results are named; the others gave an inactive call. Most compounds without a hit are left out; they make up all but 8.9% or so of the library.

CC(=O)Nc1ccc(N2C(=O)CSC2c2ccc(F)cc2)cc1 (centres undefined)	none
CSCCC(NC(=O)c1cccc(S(=O)(=O)N2CCOCC2)c1)C(=O)Nc1cccc(C)c1 (centres undefined)	L major viab 70
CC(C)N(Cc1ccccc1)C(=O)c1ccc2nsnc2c1	none (no result: L major viab, MT stabilize HCS)
COc1ccc(C(=O)c2ccccc2Cl)cc1OC	none
CC(=O)N1CCc2cc(S(=O)(=O)NC(CC(C)C)C(=O)Nc3cc(C)ccn3)ccc21 (centres undefined)	none
COc1ccc(NC(=O)C2C3C=CC4(CN(Cc5cccnc5)C(=O)C24)O3)c(OC)c1 (centres undefined)	none (no result: b-catenin transl)
O=C(COc1ccccc1)N1CCc2ccccc21	none (no result: b-catenin transl)
CCO[C@@H]1OC(C(=O)NC2CC2)=C[C@H](c2csc3ccccc23)[C@H]1CCCO	none
O=S(=O)(N1CCCCC1)N1CCN(CC(O)COc2ccc3cc(Br)ccc3c2)CC1 (centres undefined)	none (no result: b-catenin transl)
CCN(CC)S(=O)(=O)c1cc(NS(=O)(=O)c2cccc(C(=O)O)c2)ccc1C	none
COc1ccc2[nH]c(C)c(CCNC(=S)Nc3cccc(C)c3C)c2c1	L major viab 61 (no result: HSV augment)
Cn1c(SCCOc2ccc(F)cc2)nnc1-c1ccncc1	none (no result: L major viab, MT stabilize HCS)
CCCc1[nH]nc2c1C(c1ccc(O)cc1OCC)C(C#N)=C(N)O2 (centres undefined)	L major viab 55.6
Cc1nn(C(C)C)c(C)c1CN1CCN(Cc2ccsc2)C(CCO)C1 (centres undefined)	none
CCOC(=O)C1(Cc2ccccc2C(F)(F)F)CCN(C2CCN(C(C)=O)CC2)CC1	L major viab 77.1
C=CCc1ccc(OCC(O)CO)c(OC)c1 (centres undefined)	none (no result: HSV augment)
COc1cccc(NC(=S)NCc2ccncc2)c1	L major viab 68
Fc1ccccc1-c1ccc(/C=N/Nc2nc3ccccc3[nH]2)o1	L major viab 97
COc1ccc(C(=O)Nn2c(SCC(=O)NCC3CCCO3)nc3ccccc3c2=O)cc1 (centres undefined)	none
CCN(CC)S(=O)(=O)c1ccc(N2CCCC2)c(NS(=O)(=O)c2ccc(F)cc2)c1	L major viab 60.2
COc1cc(CNC(=O)c2ccc(Cn3nc(C)c(Cl)c3C)o2)cc(OC)c1	L major viab 53.0
CCN(CC)c1ccc(/C=N/NC(=O)c2ccco2)cc1	L major viab 50, MT stabilize HCS 20 (no result: b-catenin transl)
CC(=O)Nc1sc(-c2ccc(Cl)cc2)nc1-c1ccccc1	none (no result: L major viab, MT stabilize HCS)
O=c1oc(-c2ccccc2)nc2sc3c(c12)CCC3	none
CCN(CC)S(=O)(=O)c1ccc(C(=O)OC2CCCCC2CN(C)C)cc1 (centres undefined)	none
Cc1ccc2cc(CN(Cc3ccco3)C(=O)c3ccccc3)c(=O)[nH]c2c1C	none (no result: b-catenin transl)
Cc1nc(C)c2c(=O)cc(-c3ccccc3)[nH]c2n1	MT stabilize HCS 42.6
COc1ccc(-c2cc(C3CCN(Cc4cccc(C(F)(F)F)c4)CC3)[nH]n2)cc1	L major viab 68
COc1cccc(C2=CC(c3ccc(N(C)C)cc3)n3nnnc3N2)c1 (centres undefined)	MT stabilize HCS 42
CCCCNCc1cc(Br)c(OCc2cccs2)c(OC)c1	L major viab 100.6
CC(NC(=O)c1ccccc1)c1nc2ccccc2n1Cc1ccccc1F (centres undefined)	L major viab 53.5 (no result: HSV augment)
CCCCNc1nc2ccccc2[nH]1	none
O=C(N/N=C/c1coc2ccccc2c1=O)c1cn(-c2ccccc2)nc1-c1ccccc1	none
CCOc1ccccc1C1N=C(c2ccc(OC)cc2)CC(c2ccccc2O)N1 (centres undefined)	L major viab 51
CN(CC(=O)Nc1ccc(S(=O)(=O)N2CCCC2)cc1)Cc1c(F)cccc1Cl	L major viab 100
CCN(CC(=O)NCCc1ccc(F)cc1)Cc1nc2ccccc2c(=O)[nH]1	none (no result: L major viab, MT stabilize HCS)
O=C(CSc1nnc(-c2ccco2)c(-c2ccco2)n1)Nc1ccccc1	L major viab 75
Cc1ccc(S(=O)(=O)NCC(=O)N(c2ccccc2)C(C(=O)NCc2ccccc2)c2ccco2)cc1 (centres undefined)	none
CC1=NN(c2ccc(Br)cc2)C(=O)/C1=C/c1cccs1	none
Oc1ccc(N=Nc2nc(-c3ccccc3)c(-c3ccccc3)[nH]2)cc1	L major viab 96 (no result: b-catenin transl)
COCc1cc(=O)[nH]c(/N=C(\N)Nc2cccc(C)c2)n1	none (no result: b-catenin transl)
CNC(=O)C(=O)NCC1OCCCN1S(=O)(=O)c1cccs1 (centres undefined)	none
COc1ccc(N(CC(=O)Nc2cccc(N(C)S(C)(=O)=O)c2)S(=O)(=O)c2ccc(F)cc2)cc1	none (no result: L major viab, MT stabilize HCS)
COc1ccc(-n2c(/C=C3\C(=O)N(C)c4ccccc43)nc3ccccc3c2=O)cc1	none (no result: L major viab, MT stabilize HCS)
CCOC(=O)c1ccc2c(c1)N(Cc1ccccc1C)C(=O)c1ccccc1S2=O (centres undefined)	L major viab 99 (no result: b-catenin transl, HSV augment)
O=c1cc(Nc2ccc3c(c2)OCCO3)[nH]c(=O)n1-c1ccc(Br)cc1	none
COC(=O)c1ccc(NC(=O)CSc2nnc(COc3c(C)cccc3C)o2)cc1	none
COC(=O)c1sc(NC(=O)CC(C)C)c(C(=O)OC)c1C	none (no result: b-catenin transl)
COc1cc(SC)ccc1C(=O)Nc1ccc2c(c1)OCCO2	none
CC(C)(C)c1ccc(CN2C3=NCCCN3c3ccccc32)cc1	L major viab 100, b-catenin transl inconclusive
COCC(=O)Nc1ccc(C(N)=O)cc1	none
CCOC(=O)C(NC(=O)c1ccccc1F)(Nc1cc(C)on1)C(F)(F)F (centres undefined)	none
CN(Cc1ccccc1)C(=O)C1CCCN(Cc2ccc(Cl)cc2)C1 (centres undefined)	L major viab 89
COc1cccc(OCC(=O)Nc2ccccc2NC(C)=O)c1	none (no result: HSV augment)
CC(C)(C)NS(=O)(=O)c1ccc(CCC(=O)Nc2cc(Cl)ccc2Oc2ccccc2)cc1	L major viab 98
O=C(CC(NC(=O)c1ccccc1Cl)c1ccccc1)Nc1ccc2c(c1)OCO2 (centres undefined)	L major viab 100
c1ccc(C(c2ccccc2)N2CCN(C(c3ccccn3)c3nnnn3C3CCCC3)CC2)cc1 (centres undefined)	L major viab 57
COc1ccc(C(=O)C2CCCCC2=O)cc1 (centres undefined)	none
CC(C)[C@H](NC(=O)c1ccccc1)C(=O)OCC(=O)N1CC(=O)Nc2ccccc21	none
Cc1n[nH]c(=S)c2nn(-c3cccc(Cl)c3)c(C)c12	none (no result: HSV augment)
COc1ccc(Nc2nc(NCC3CCCO3)c3ccccc3n2)c(OC)c1 (centres undefined)	L major viab 99.9
CN(C)C(=O)c1cn(-c2ccccc2)nc1-c1cccs1	L major viab 54
Cc1ccc(C(=O)N2CCN(c3cccc(Cl)c3)CC2)cc1C	MT stabilize HCS 24
COc1ccc(/C=C2\SC(=O)N=C2N)cc1OC	L major viab 53
Fc1ccc(-c2csc3ncnc(N4CCc5ccccc5C4)c23)cc1	L major viab 66.5
O=C(CCl)NN=C(c1ccccc1)c1ccccc1	L major viab 100.3
OCCNCCCCSc1ccc(Cl)cc1	L major viab 96
O=C(NCCN1CCOCC1)c1ccc(Cl)cc1[N+](=O)[O-]	none (no result: b-catenin transl)
FC(F)(F)c1cccc(NC(=S)NCC2COc3ccccc3O2)c1 (centres undefined)	L major viab 51 (no result: b-catenin transl)
COc1ccc(-c2[nH]ncc2/C=C(/C#N)C(=O)NC2CCCCCC2)cc1	MT stabilize HCS 48.9
